How the values were obtained:
[1] = Cmax in Beagle dog at 2 mg/kg, iv administered as single dose by LC-MS/MS analysis; format: ADME, organism-based, Canis lupus familiaris; set-up: dose 2 mg/kg, route intravenous; settings: in vivo
Method in brief: (§1)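 Beagle dogs, 7−9 months, 8−12 kg, non-naive, fasted overnight; 3 dogs per iv or po group; dosed in 5% DMSO/5% solutol/90% saline. Serial blood into sodium heparin, plasma separated at 4 °C, stored −80 °C; LC-MS/MS quantitation; noncompartmental analysis, BLQs omitted.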

[2] = Volume of distribution at steady state in Beagle dog at 2 mg/kg, iv administered as single dose by LC-MS/MS analysis; format: ADME, organism-based, Canis lupus familiaris; settings: in vivo, read-out: Vdss
Method in brief: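 Non-naive beagle dogs (7−9 months, 8−12 kg) were fasted overnight, with 3 animals in the iv group. Compound was given as a single dose in 5% DMSO, 5% solutol and 90% saline. Plasma was taken from heparinized blood at each time point and stored at −80 °C. Levels were measured by LC-MS/MS, with noncompartmental analysis and BLQ values omitted.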

[3] = Cmax in Beagle dog at 5 mg/kg, po administered as single dose by LC-MS/MS analysis; format: ADME, organism-based, Canis lupus familiaris; set-up: dose 5 mg/kg, route oral; settings: in vivo; method in brief: as §1
[4] = Intrinsic clearance in mouse liver microsomes at 1 uM preincubated for 10 mins followed by NADPH addition measured up to 60 mins by LC-MS/MS analysis; format: ADME, microsome; settings: read-out: CLH
[5] = Clearance in Sprague-Dawley rat at 2 mg/kg, iv administered as single dose by LC-MS/MS analysis; format: ADME, organism-based; settings: in vivo
Method in brief: (§2)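 Male Sprague−Dawley rats (6−7 weeks, 190−240 g), fasted overnight with food returned 4 h post-dose; 3 rats iv, 3 po; vehicle 5% DMSO, 5% solutol, 90% saline. Heparinized plasma frozen at −80 °C, analysed by LC-MS/MS; noncompartmental PK parameters, BLQ values excluded.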

[6] = AUC (0 to 24 hrs) in Sprague-Dawley rat at 2 mg/kg, iv administered as single dose by LC-MS/MS analysis; format: ADME, organism-based; set-up: dose 2 mg/kg, time < 24 hr, route intravenous; settings: in vivo; method in brief: as §2
[7] = Volume of distribution at steady state in Sprague-Dawley rat at 2 mg/kg, iv administered as single dose by LC-MS/MS analysis; format: ADME, organism-based; settings: in vivo, read-out: Vdss
Method in brief: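 Male Sprague−Dawley rats (6−7 weeks, 190−240 g) were fasted overnight, with food returned 4 h post-dose and n = 3 in the iv group. A single dose was given in 5% DMSO, 5% solutol and 90% saline. Heparinized plasma was separated at 4 °C and frozen at −80 °C. Concentrations were measured by LC-MS/MS, with parameters from noncompartmental analysis and BLQs excluded.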

[8] = Plasma concentration in Beagle dog at 5 mg/kg, po administered as single dose after 24 hrs by LC-MS/MS analysis; format: ADME, organism-based, Canis lupus familiaris; method in brief: as §1
[9] = Oral bioavailability in Sprague-Dawley rat at 5 mg/kg administered as single dose by LC-MS/MS analysis; format: ADME, organism-based; settings: in vivo; method in brief: as §2
[10] = Clearance in Beagle dog at 2 mg/kg, iv administered as single dose by LC-MS/MS analysis; format: ADME, organism-based, Canis lupus familiaris; settings: in vivo; method in brief: as §1
[11] = Intrinsic clearance in human liver microsomes at 1 uM preincubated for 10 mins followed by NADPH addition measured up to 60 mins by LC-MS/MS analysis; format: ADME, microsome; settings: read-out: CLH
[12] = AUC (0 to 24 hrs) in Sprague-Dawley rat at 5 mg/kg, po administered as single dose by LC-MS/MS analysis; format: ADME, organism-based; set-up: time < 24 hr, dose 5 mg/kg, route oral; settings: in vivo; method in brief: as §2
[13] = Plasma concentration in Beagle dog at 2 mg/kg, iv administered as single dose after 24 hrs by LC-MS/MS analysis; format: ADME, organism-based, Canis lupus familiaris; method in brief: as §1
[14] = AUC (0 to 24 hrs) in Beagle dog at 2 mg/kg, iv administered as single dose by LC-MS/MS analysis; format: ADME, organism-based, Canis lupus familiaris; set-up: dose 2 mg/kg, time < 24 hr, route intravenous; settings: in vivo; method in brief: as §1
[15] = AUC (0 to 24 hrs) in Beagle dog at 5 mg/kg, po administered as single dose by LC-MS/MS analysis; format: ADME, organism-based, Canis lupus familiaris; set-up: time < 24 hr, dose 5 mg/kg, route oral; settings: in vivo; method in brief: as §1
[16] = (§3) Intrinsic clearance in dog liver microsomes at 1 uM preincubated for 10 mins followed by NADPH addition measured up to 60 mins by LC-MS/MS analysis; format: ADME, Canis lupus familiaris, microsome; settings: liver microsomes, read-out: CLH
[17] = Drug uptake in Balb/c mouse liver at 12.5 mg/kg, po bid after 24 hrs by LC-MS/MS analysis; format: ADME, organism-based; settings: read-out: Drug uptake
[18] = Oral bioavailability in Beagle dog at 5 mg/kg administered as single dose by LC-MS/MS analysis; format: ADME, organism-based, Canis lupus familiaris; settings: in vivo
[19] = Half life in Beagle dog at 2 mg/kg, iv administered as single dose by LC-MS/MS analysis; format: ADME, organism-based, Canis lupus familiaris; settings: in vivo
[20] = Plasma concentration in Balb/c mouse at 12.5 mg/kg, po bid after 24 hrs by LC-MS/MS analysis; format: ADME, organism-based
Liver = assay: as §3; format: ADME, Canis lupus familiaris, microsome; settings: microsomes, 1 h, 1 µM

CLint scaled at 1 µM [4] [mL/min/kg] | clearance [5] [mL/min/kg] | AUC(0-t) at 24 h [6] [ng·h/mL] | Vd [7] [L/kg] | bioavailability [9] [%] | CLint scaled at 1 µM [11] [mL/min/kg] | AUC(0-t) at 24 h [12] [ng·h/mL] | CLint scaled at 1 µM [16] [mL/min/kg] | SMILES | other results
485 | 82.2 | 405 | 4.85 | 8.9 | 20 | 90 | – | CCOC(=O)C1=C(CN2CCOCC2)NC(c2nccs2)=NC1c1ccc(F)cc1Br (centres undefined) | Cmax [1]: 1420 ng/mL; Vd [2]: 15.8 L/kg; Cmax [3]: 391 ng/mL; concentration at 24 h [8]: 9 ng/mL; clearance [10]: 16.6 mL/min/kg; concentration at 24 h [13]: 15 ng/mL; AUC(0-t) at 24 h [14]: 1470 ng·h/mL; AUC(0-t) at 24 h [15]: 1010 ng·h/mL
377 | 34.9 | 948 | 0.4 | 23.1 | 7 | 548 | 29 | CCOC(=O)C1=C(CN2CCOC[C@H]2C(=O)O)NC(c2nccs2)=N[C@H]1c1ccc(F)cc1Br | –
316 | 78.7 | 423 | 1.53 | 54 | 23 | 572 | 46 | CCOC(=O)C1=C(CN2CCOC[C@@H]2CCC(=O)O)NC(c2nccs2)=N[C@H]1c1ccc(F)cc1Br | –
385 | 8.11 | 4110 | 0.41 | 47.7 | 18 | 4900 | 14 | CCOC(=O)C1=C(CN2CCO[C@H](CCC(=O)O)C2)NC(c2nccs2)=N[C@H]1c1ccc(F)cc1Br | Cmax [1]: 2050 ng/mL; concentration at 24 h [17]: 361 ng/g; Vd [2]: 0.76 L/kg; bioavailability [18]: 114%; half-life [19]: 5.71 h; concentration at 24 h [8]: 232 ng/mL; clearance [10]: 1.93 mL/min/kg; concentration at 24 h [13]: 47 ng/mL; AUC(0-t) at 24 h [14]: 16500 ng·h/mL; concentration at 24 h [20]: 849 ng/mL; AUC(0-t) at 24 h [15]: 47900 ng·h/mL
89 | 20.6 | 1610 | 0.37 | 44.5 | 5 | 1750 | – | CCOC(=O)C1=C(CN2CCO[C@H](C)[C@H]2C(=O)O)NC(c2nccs2)=N[C@H]1c1ccc(F)cc1Br | CLH (Liver): Stable
362 | 34.4 | 965 | 0.77 | 41.3 | 21 | 999 | 55 | CCOC(=O)C1=C(CN2CC(F)(F)C[C@@H]2CCC(=O)O)NC(c2nccs2)=N[C@H]1c1ccc(F)cc1Br | –
281 | 77.3 | 430 | 1.24 | 41 | 21 | 436 | 11 | CCOC(=O)C1=C(CN2CCO[C@@H](CCC(=O)O)C2)NC(c2nccs2)=N[C@H]1c1ccc(F)cc1Br | –

Reference: ChEMBL document CHEMBL4024802, “3-((R)-4-(((R)-6-(2-Bromo-4-fluorophenyl)-5-(ethoxycarbonyl)-2-(thiazol-2-yl)-3,6-dihydropyrimidin-4-yl)methyl)morpholin-2-yl)propanoic Acid (HEC72702), a Novel Hepatitis B Virus Capsid Inhibitor Based on Clinical Candidate GLS4” (J Med Chem, 2018)
